The results in this text go back to ChEMBL document CHEMBL1128391, “Investigation of the configurational and conformational influences on the hormonal activity of 1,2-bis(2,6-dichloro-4-hydroxyphenyl)ethylenediamines and of their platinum(II) complexes. 1. Synthesis, estradiol receptor affinity, and estrogenic activity of diastereomeric [N-alkyl- and …” (J Med Chem, 1995).

What all share (assay type): functional
Experiment [1] deals with T1, Estrogen receptor (Mus musculus) (UniProt O08537+P19785). As to the kind of experiment: Estrogenic effect in uterotrophic assay in mice at 100 nM/animal dose. The gist of the method:
(§1)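 Immature female NMRI mice (20 days old, 10–12 g, six per group) given test compound sc once daily for three consecutive days in poly(ethylene glycol) 400/H2O (1.8% NaCl) 1:1. Uteri excised 24 h after last injection, fixed in Bouin's solution, dried, weighed. Effect = uterus dry weight (mg)/body weight (g) × 100, expressed relative to vehicle and estrone standard (0.4 μg) as % estrogenic effect.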

In experiment [2] the target is T1, Estrogen receptor (Mus musculus). Put plainly: Estrogenic effect in uterotrophic assay in mice at 0.1 nM/animal dose. Summed up: as §1
Experiment [3] shares this target. Put plainly: Estrogenic effect in uterotrophic assay in mice at 1 nM/animal dose. Summed up:
as §1

The target is the same in experiment [4]. Put plainly: Estrogenic effect in uterotrophic assay in mice at 10 nM/animal dose. The gist of the method:
as §1

Experiment [5] shares this target. Put plainly: Estrogenic effect in uterotrophic assay in mice at 1000 nM/animal dose. Summed up: as §1

T1 sequence (O08537 whole entry, looked up): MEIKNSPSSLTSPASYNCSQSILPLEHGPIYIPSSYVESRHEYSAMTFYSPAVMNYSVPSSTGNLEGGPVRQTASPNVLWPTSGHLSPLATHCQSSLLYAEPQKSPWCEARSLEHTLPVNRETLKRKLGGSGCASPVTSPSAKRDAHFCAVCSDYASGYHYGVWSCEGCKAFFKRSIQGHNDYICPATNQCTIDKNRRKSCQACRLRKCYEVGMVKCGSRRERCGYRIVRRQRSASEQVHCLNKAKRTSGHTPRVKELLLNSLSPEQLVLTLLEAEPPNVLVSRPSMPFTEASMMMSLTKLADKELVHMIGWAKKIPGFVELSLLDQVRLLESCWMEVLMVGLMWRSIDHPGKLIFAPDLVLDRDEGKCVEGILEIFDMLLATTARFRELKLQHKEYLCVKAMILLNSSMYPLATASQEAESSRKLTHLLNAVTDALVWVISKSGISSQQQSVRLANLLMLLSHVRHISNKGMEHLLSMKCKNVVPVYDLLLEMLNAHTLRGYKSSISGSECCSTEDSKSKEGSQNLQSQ
T1 sequence (P19785 whole entry, looked up): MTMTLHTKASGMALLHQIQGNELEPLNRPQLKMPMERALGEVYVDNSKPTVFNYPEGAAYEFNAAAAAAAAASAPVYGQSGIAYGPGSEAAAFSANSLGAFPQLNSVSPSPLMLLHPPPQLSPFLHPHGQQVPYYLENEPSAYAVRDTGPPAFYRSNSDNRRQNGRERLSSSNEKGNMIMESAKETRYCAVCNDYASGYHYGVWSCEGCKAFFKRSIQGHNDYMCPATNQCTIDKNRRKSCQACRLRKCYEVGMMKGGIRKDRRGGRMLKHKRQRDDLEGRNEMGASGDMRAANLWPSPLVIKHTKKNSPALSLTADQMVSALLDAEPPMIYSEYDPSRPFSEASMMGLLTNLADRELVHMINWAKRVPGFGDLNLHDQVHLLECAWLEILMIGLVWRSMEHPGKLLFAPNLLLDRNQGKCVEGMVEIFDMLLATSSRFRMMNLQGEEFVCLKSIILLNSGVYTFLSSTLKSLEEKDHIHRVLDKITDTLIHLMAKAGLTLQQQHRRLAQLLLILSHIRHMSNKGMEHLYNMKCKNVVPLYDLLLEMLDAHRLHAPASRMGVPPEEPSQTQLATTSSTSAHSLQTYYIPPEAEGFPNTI

On to `CCNC(CCC(N)c1c(Cl)cc(O)cc1Cl)c1c(Cl)cc(O)cc1Cl` (stereo unspecified), for which the Estrogenic effect in experiment [1] was 156%; in experiment [2] it was 22%; in experiment [3] it was 93%; in experiment [4], 140%.
In the case of `CCNC(CCC(NCC)c1c(Cl)cc(O)cc1Cl)c1c(Cl)cc(O)cc1Cl` (racemic), the Estrogenic effect in experiment [1] stood at 142%; in experiment [2], 0%; in experiment [3], 0%; in experiment [4] it was 78%.
Turning to `CNC(CCC(NC)c1c(Cl)cc(O)cc1Cl)c1c(Cl)cc(O)cc1Cl` (racemic), the Estrogenic effect in experiment [1] amounted to 12%; in experiment [5] it was 72%; in experiment [2] it was 0%; in experiment [3], 0%; in experiment [4], 3%.
Turning to `NC(CCC(N)c1c(Cl)cc(O)cc1Cl)c1c(Cl)cc(O)cc1Cl` (racemic), the Estrogenic effect amounted to 10% in experiment [1]; 21% in experiment [5]; 0% in experiment [2]; 0% in experiment [3]; 13% in experiment [4].
`CCNC(CCC(NCC)c1c(Cl)cc(O)cc1Cl)c1c(Cl)cc(O)cc1Cl` (stereo in doubt): the Estrogenic effect in experiment [1] was 128%; in experiment [2], 61%; in experiment [3], 125%; in experiment [4], 140%.
With `CNC(CCC(NC)c1c(Cl)cc(O)cc1Cl)c1c(Cl)cc(O)cc1Cl` (stereo in doubt), the Estrogenic effect in experiment [1] was 127%; in experiment [5], 47%; in experiment [2], 0%; in experiment [3], 47%; in experiment [4], 139%.
As for `NC(CCC(N)c1c(Cl)cc(O)cc1Cl)c1c(Cl)cc(O)cc1Cl` (stereo in doubt), the Estrogenic effect worked out at 100% in experiment [1], 0% in experiment [2], 38% in experiment [3] and 135% in experiment [4].
